Measurements reported in PMC6712212 (Drug Design, Development and Therapy, 2019).

Test system: NSCLC-H292 cells
Assay: Flow cytometry cell cycle analysis
Type: cell-based, human
Outline: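 Cells were grown in six-well plates and treated 48 hrs, then harvested and centrifuged 5 mins. They were resuspended in precooled PBS, centrifuged again, and fixed in 70% ethanol overnight at 4°C. After a PBS rinse, cells were stained with propidium iodide. Red fluorescence of 1×10^5 cells was measured by flow cytometry with 488 nm excitation.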

O[C@@H](CS)[C@@H](O)CS [DTT] was tested, and the “Cell cycle effect (in words)” value was “cells were blocked in G0/G1phase”.
